Reference: ChEMBL document CHEMBL3992522, “Antileishmanial Activity of Pyrazolopyridine Derivatives and Their Potential as an Adjunct Therapy with Miltefosine” (J Med Chem, 2017)
The source made the active and inactive calls. The calls are words filed in the database; no cut-off is given here.

How the values were obtained:
[1] = test system: Leishmania donovani; experiment: Antileishmanial activity against Leishmania donovani MHOM/IN/80/DD8 promastigote forms harboring luciferase gene at 25 uM after 72 hrs by Steady-Glo reagent based luminescence assay relative to control; type: functional; conditions: MHOM/IN/80/DD8, 72 h, read-out: GI
Summary of the method: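 Exponential-phase Dd8-Luc promastigotes at 1×10^6/mL in M199 with 10% FBS, 24 °C, given 50 and 25 µM for 72 h. Vehicle 0.1% DMSO. Steady-Glo added 1:1, luminescence (RLU) read. IC50 from four-parameter Hill regression, derived only where inhibition exceeded 90%. Means of at least three independent experiments.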

[2] = Cytotoxicity against mouse J774 cells assessed as reduction in cell viability after 72 hrs by MTT assay; type: cell-based
Summary of the method: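 Vero and J774 cells seeded at 1×10^5 per well for 24 h, then exposed 72 h to seven two-fold dilutions from 500 to 7.81 μM. MTT solution (5 mg/mL stock) added for 2 h at 37 °C, formazan dissolved in DMSO and read at 540 nm. CC50 derived by the Huber and Koella method.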

[3] = Selectivity index, ratio of CC50 for African green monkey Vero cells to IC50 for Leishmania donovani MHOM/IN/80/DD8 amastigote forms infected in mouse J774 cells; type: toxicity, cell-based; conditions: read-out: Ratio CC50/IC50
Summary of the method: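 CC50: Vero or J774 cells (1×10^5/well) exposed 72 h to seven two-fold dilutions, 500–7.81 μM; MTT 2 h at 37 °C, formazan in DMSO read at 540 nm. IC50: luciferase-expressing Dd8 amastigotes in J774 macrophages (1:8), 72 h, luminescence, four-parameter Hill fit. SI = CC50/IC50, IC50 mean of three experiments.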

[4] = test system: Leishmania donovani; experiment: Antileishmanial activity against Leishmania donovani MHOM/IN/80/DD8 amastigote forms harboring luciferase gene infected in mouse J774 cells at 4.05 uM up to 72 hrs by Giemsa staining based assay relative to control; type: functional; conditions: MHOM/IN/80/DD8, J774, 72 h
Summary of the method: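 J774 macrophages in chamber slides infected with Dd8 promastigotes (1:10 cell:parasite in methods; 1:8 in legend) for 24 h, then treated 48 and 72 h. Cells methanol-fixed, stained with 20% Giemsa. Amastigotes per 100 macrophages counted against untreated infected controls.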

[5] = test system: Leishmania donovani; experiment: Antileishmanial activity against Leishmania donovani MHOM/IN/80/DD8 promastigote forms harboring luciferase gene at 50 uM up to 72 hrs by MTT assay relative to control; type: functional; conditions: MHOM/IN/80/DD8, 72 h
[6] = Stability in pH 1.2 simulated gastric fluid at 5 ug/ml after 120 mins by HPLC method
Summary of the method: (§1)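 Incubated in simulated gastric fluid (pH 1.2) or simulated intestinal fluid (pH 6.5); percentage remaining intact determined after 120 min.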

[7] = Stability in pH 6.5 simulated intestinal fluid at 5 ug/ml after 120 mins by HPLC method; summary of the method: as §1
[8] = test system: Leishmania donovani; experiment: Antileishmanial activity against Leishmania donovani amastigote forms infected in Balb/c mouse assessed as inhibition of parasitic burden in liver at 50 mg/kg, ip administered for 5 consecutive days measured on day 7 post last treatment by Giemsa staining based assay relative to control; type: functional; conditions: 168 h
[9] = test system: Leishmania donovani; experiment: Antileishmanial activity against Leishmania donovani amastigote forms infected in Balb/c mouse assessed as inhibition of parasitic burden in liver at 100 mg/kg, ip administered for 5 consecutive days measured on day 7 post last treatment by Giemsa staining based assay relative to control; type: functional; conditions: 168 h
[10] = test system: Leishmania donovani; experiment: Antileishmanial activity against Leishmania donovani amastigote forms infected in Balb/c mouse assessed as inhibition of parasitic burden in spleen at 200 mg/kg, ip administered for 5 consecutive days measured on day 7 post last treatment by Giemsa staining based assay relative to control; type: functional; conditions: Leishmania donovani, ip, 168 h
[11] = test system: Leishmania donovani; experiment: Antileishmanial activity against Leishmania donovani amastigote forms infected in Balb/c mouse assessed as inhibition of parasitic burden in liver at 50 mg/kg, ip administered for 5 consecutive days measured 1 week post last treatment by Giemsa staining based assay relative to control; type: functional; conditions: 168 h
[12] = test system: Leishmania donovani; experiment: Antileishmanial activity against Leishmania donovani amastigote forms infected in Balb/c mouse assessed as reduction in spleen weight at 12.5 to 200 mg/kg, ip administered for 5 consecutive days co-treated with 5 to 25 mg/kg, po miltefosine; type: functional, organism-based
[13] = test system: Mus musculus; experiment: Restoration of T cell proliferation in Balb/c mouse splenocytes infected with Leishmania donovani amastigote forms at 25 mg/kg, ip co-treated with 5 mg/kg, po miltefosine administered for 5 consecutive days measured on day 7 post last treatment followed by soluble Leishmania donovani promastigote antigen-stimulation for 72 hrs by MTT assay relative to control; type: functional
Summary of the method: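 Splenocytes from treated infected BALB/c mice (day 4 or 7 post-treatment) isolated by Ficoll gradient, plated at 10^5/well in triplicate in phenol red-free RPMI 1640, stimulated with 5 μg/mL SLA for 72 h at 37 °C, 5% CO2. Proliferation read by MTT (0.5 mg/mL), formazan dissolved in DMSO, OD 540 nm.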

[14] = test system: Mus musculus; experiment: Decrease in TGFbeta level in Balb/c mouse splenocytes infected with Leishmania donovani amastigote forms at 25 mg/kg, ip co-treated with 5 mg/kg, po miltefosine administered for 5 consecutive days measured on day 7 post last treatment by sandwich ELISA relative to control; type: functional
Summary of the method: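 Splenocytes (2×10^6) from treated infected BALB/c mice taken on day 4 or 7 post-treatment. Cultured in phenol-red-free RPMI 1640 with 5 μg/mL soluble L. donovani antigen for 72 h at 37 °C, 5% CO2. Supernatant cytokines measured by sandwich ELISA against a standard curve. Mean ± SD, n = 5 mice per group, three independent experiments.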

[15] = test system: Mus musculus; experiment: Increase in iNOS mRNA expression level in Balb/c mouse splenocytes infected with Leishmania donovani amastigote forms at 25 mg/kg, ip cotreated with 5 mg/kg, po miltefosine for 5 consecutive days measured on day 7 post last treatment by RT-PCR assay relative to control; type: functional
Summary of the method: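 Infected BALB/c mice dosed for 5 consecutive days (test compound i.p. in 8% DMSO, miltefosine oral), n = 5 per group; splenocytes taken day 4 and day 7 post-treatment. Total RNA extracted and iNOS mRNA quantified by real-time PCR, normalized to mouse β-actin, expressed as fold change over uninfected controls.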

[16] = test system: Mus musculus; experiment: Increase in iNOS-mediated NO generation in Balb/c mouse splenocytes infected with Leishmania donovani amastigote forms at 25 mg/kg, ip for 5 consecutive days measured on day 4 and 7 post last treatment followed by soluble Leishmania donovani promastigote antigen-stimulation for 72 hrs by Griess assay relative to control; type: functional
Summary of the method: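 Splenocytes from treated infected BALB/c mice (5-day regimen, i.p. test compound, oral miltefosine; n = 5) isolated day 4 and day 7 post-treatment. Cultured in phenol red-free RPMI 1640 with 5 μg/mL SLA for 72 h at 37 °C, 5% CO2. Supernatant nitrite measured by Griess assay at 540 nm against a sodium nitrite standard curve.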

[17] = Elimination rate constant in Swiss mouse at 50 mg/kg, po by LC-MS/MS analysis; type: ADME, organism-based; conditions: in vivo
[18] = Cmax in Swiss mouse at 50 mg/kg, po by LC-MS/MS analysis; type: ADME, organism-based; design: dose 50 mg/kg, route oral; conditions: in vivo
[19] = Apparent volume of distribution in Swiss mouse at 50 mg/kg, po by LC-MS/MS analysis; type: ADME, organism-based; conditions: in vivo
[20] = Apparent clearance in Swiss mouse at 50 mg/kg, po by LC-MS/MS analysis; type: ADME, organism-based; conditions: in vivo

With COc1ccc(C2C3=C(CCC3=O)Nc3c2c(-c2c[nH]c4ccccc24)nn3-c2ccc(Cl)c(Cl)c2)cc1OC (stereo not given) the inhibition of growth at 25 µM [1] was 91.7%, the CC50 at 72 h [2] was 409 µM and the selectivity ratio [3] was 108. It also gave an inhibition at 4.05 µM [4] of over 93%, an inhibition at 50 µM [5] of over 95% and a Stability [6] of 85%. For the same molecule, the Stability [7] was 99%, the inhibition in vivo at 50 mg/kg [8] was over 93% and the inhibition in vivo at 100 mg/kg [9] was 92.7%. For the same molecule, the inhibition in vivo at 200 mg/kg [10] was 90%, the inhibition in vivo at 50 mg/kg [11] was over 93% and the Activity [12] was “Active”. For the same molecule, the “fold change (FC)” value [13] was 8.4, the “inhibition (INH)” value [14] was 93% and the “fold change (FC)” value [15] was 8.5. For the same molecule, the “fold change (FC)” value [16] was 4.1, the k el [17] was 3.89e-05 s⁻¹ and the Cmax [18] was 4.88 µM. The Vd/F [19] was 19.6 L/kg and the CL/F [20] was 47.3 mL/min/kg.
